The labels stand for the following.
B1: Osa-1-4 twister ribozyme (parent)
chain: CCGCCUAACACUGCCAAUGCCGGUCCCAAGCCCGGAUAAAAGUGGAGGGGGCGG

Experimental findings from the RNAGym collection of RNA variant scans (doi:10.1002/anie.201605470) are described below.

In the data set the parent is B1. Briefly: self-cleavage, relative activity (ratio to wild type); higher = more cleavage; co-transcriptional. Put shortly:
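Relative activity is the fraction cleaved divided by that of the wild-type ribozyme. The library came from a DNA template for a 54-nucleotide Oryza sativa twister ribozyme, doped at the 48 positions downstream of the cleavage site with 97 % wild-type base and 1 % of each other base. After 2 h of in vitro transcription at 37 °C with co-transcriptional self-cleavage, the RNA was reverse-transcribed with a template-switching oligonucleotide, amplified by PCR and deep-sequenced, and reads with or without upstream sequence gave the cleavage status.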
For CCGCCUAAGACUGCCAAUGCCGGUCCCAAGCCCGGAUGAAAGUGGAGGGGGCGG [A38G C9G], the self-cleavage came out at 0.88. Take CCGCCUAAAACUGCCAAUGCCGGUCCCAAGCCCGGAUGAAAGUGGAGGGGGCGG [A38G C9A]: the self-cleavage turned out to be 0.45. On to CCGCCUAAUACUGCCAAUGCCGGUCCCAAGCCCGGAUGAAAGUGGAGGGGGCGG [A38G C9U], for which the self-cleavage was 0.7. On to CCGCCUAACACUGCCAAUGCCGGUCCGAAGCCCGGAUGAAAGUGGAGGGGGCGG [A38G C27G], for which the self-cleavage is 0.09. On to CCGCCUAACACUGCCAAUGCCGGUCCAAAGCCCGGAUGAAAGUGGAGGGGGCGG [A38G C27A], for which the self-cleavage turned out to be 0.16. With CCGCCUAACACUGCCAAUGCCGGUCCUAAGCCCGGAUGAAAGUGGAGGGGGCGG [A38G C27U], the self-cleavage was found to be 0.18. For CCGCCUAACACUGCCAAUGGCGGUCCCAAGCCCGGAUGAAAGUGGAGGGGGCGG [A38G C20G], the self-cleavage stood at 0.19. Consider CCGCCUAACACUGCCAAUGACGGUCCCAAGCCCGGAUGAAAGUGGAGGGGGCGG [A38G C20A], for which the self-cleavage amounted to 0.9. Regarding CCGCCUAACACUGCCAAUGUCGGUCCCAAGCCCGGAUGAAAGUGGAGGGGGCGG [A38G C20U], the self-cleavage amounted to 0.98. As to CCGCCUAACACUGCCAAUGCCGGUGCCAAGCCCGGAUGAAAGUGGAGGGGGCGG [A38G C25G], the self-cleavage was 0.11. Consider CCGCCUAACACUGCCAAUGCCGGUACCAAGCCCGGAUGAAAGUGGAGGGGGCGG [A38G C25A], for which the self-cleavage turned out to be 0.09.

For the variant CCGCCUAACACUGCCAAUGCCGGUUCCAAGCCCGGAUGAAAGUGGAGGGGGCGG [A38G C25U], the self-cleavage stood at 0.78.

Regarding CCGCCUAACACUGCGAAUGCCGGUCCCAAGCCCGGAUGAAAGUGGAGGGGGCGG [A38G C15G], the self-cleavage came to 0.35. CCGCCUAACACUGCAAAUGCCGGUCCCAAGCCCGGAUGAAAGUGGAGGGGGCGG [A38G C15A]: the self-cleavage is 0.33. As for CCGCCUAACACUGCUAAUGCCGGUCCCAAGCCCGGAUGAAAGUGGAGGGGGCGG [A38G C15U], the self-cleavage is 0.47.

As to CCGCCUAACACUGCCAAUGCCGGUCCCAAGCUCGGAUGAAAGUGGAGGGGGCGG [A38G C32U], the self-cleavage was found to be 0.12.

In the case of CCGCCUAACACUGCCAAUGCCGGUCCCAAGCGCGGAUGAAAGUGGAGGGGGCGG [A38G C32G], the self-cleavage came to 0.18. As to CCGCCUAACACUGCCAAUGCCGGUCCCAAGCACGGAUGAAAGUGGAGGGGGCGG [A38G C32A], the self-cleavage was found to be 0.09. For CCGCCUAACACUGCCAAUGCCGGUCCCAAGCCCCGAUGAAAGUGGAGGGGGCGG [A38G G34C], the self-cleavage was determined as 0.59. With CCGCCUAACACUGCCAAUGCCGGUCCCAAGCCCUGAUGAAAGUGGAGGGGGCGG [A38G G34U], the self-cleavage amounted to 0.74. Regarding CCGCCUAACACUGCCAAUGCCGGUCCCAAGCCCAGAUGAAAGUGGAGGGGGCGG [A38G G34A], the self-cleavage came to 0.84. In the case of CCGCCUAACACUGCCAAUGCCCGUCCCAAGCCCGGAUGAAAGUGGAGGGGGCGG [A38G G22C], the self-cleavage is 0.13.

As to CCGCCUAACACUGCCAAUGCCUGUCCCAAGCCCGGAUGAAAGUGGAGGGGGCGG [A38G G22U], the self-cleavage worked out at 0.85. Take CCGCCUAACACUGCCAAUGCCAGUCCCAAGCCCGGAUGAAAGUGGAGGGGGCGG [A38G G22A]: the self-cleavage is 1.01. For CCGCCUAACACUGCCAAUGCCGGUCCCAAGCCCGGAUCAAAGUGGAGGGGGCUG [A38C G53U], the self-cleavage was determined as 0.24. As to CCGCCUAACACUGCCAAUGCCGGUCCCAAGCCCGGAUGUAAGUGGAGGGGGCGG [A38G A39U], the self-cleavage worked out at 0.98. CCGCCUAACACUGCCAAUGCCGGUCCCAAGCCCGGAUGCAAGUGGAGGGGGCGG [A38G A39C]: the self-cleavage was 0.97. As for CCGCCUAACACUGCCAAUGCCGGUCCCAAGCCCGGAUGGAAGUGGAGGGGGCGG [A38G A39G], the figure is 0.4; as for CCGCCUAACACUGCCAAUGCCGGUCCCAAGCCCGGAUCAAAGUGGAGGGGGCGA [A38C G54A], 0.96. On to CCGCCUAACACUGCCAAUGCCGGUCCCAAGCCCGGAUCAAAGUGGAGGGGGCGU [A38C G54U], for which the self-cleavage worked out at 0.94.

CCGCCUAACACUGCCAAUGCCGGUCCCAAGCCCGGAUCAAAGUGGAGGGGGCGC [A38C G54C]: the self-cleavage is 0.93. As to CCGCCUAACACUGCCAAUGCCGGUCCCAAGCCCGGAUCAAAGCGGAGGGGGCGG [A38C U43C], the self-cleavage was found to be 0.38. The figure for CCGCCUAACACUGCCAAUGCCGGUCCCAAGCCCGGAUCAAAGGGGAGGGGGCGG [A38C U43G] is 0.34. For CCGCCUAACACUGCCAAUGCCGGUCCCAAGCCCGGAUCAAAGAGGAGGGGGCGG [A38C U43A], the self-cleavage amounted to 0.88. Take CCGCCUAACACUGCCAAUGCCGGUCCCAAGCCCGGAUGAAAGUGGAGGGGGCGG [A38G]: the self-cleavage was found to be 1.01. Turning to CCGCCUUACACUGCCAAUGCCGGUCCCAAGCCCGGAUGAAAGUGGAGGGGGCGG [A38G A7U], the self-cleavage turned out to be 0.08. As for CCGCCUGACACUGCCAAUGCCGGUCCCAAGCCCGGAUGAAAGUGGAGGGGGCGG [A38G A7G], the figure is 0.31; as for CCGCCUCACACUGCCAAUGCCGGUCCCAAGCCCGGAUGAAAGUGGAGGGGGCGG [A38G A7C], 0.06.

As to CCGCCUAACACUGGCAAUGCCGGUCCCAAGCCCGGAUGAAAGUGGAGGGGGCGG [A38G C14G], the self-cleavage is 0.13. CCGCCUAACACUGUCAAUGCCGGUCCCAAGCCCGGAUGAAAGUGGAGGGGGCGG [A38G C14U]: the self-cleavage turned out to be 0.13. As to CCGCCUAACACUGACAAUGCCGGUCCCAAGCCCGGAUGAAAGUGGAGGGGGCGG [A38G C14A], the self-cleavage was 0.07. For the variant CCGCCUAACACUGCCAAUGCCGGUCCCAAGCCCGGAUGAAAGUGGAGGGGGGGG [A38G C52G], the self-cleavage turned out to be 0.96. As for CCGCCUAACACUGCCAAUGCCGGUCCCAAGCCCGGAUGAAAGUGGAGGGGGAGG [A38G C52A], the figure is 1.02; as for CCGCCUAACACUGCCAAUGCCGGUCCCAAGCCCGGAUGAAAGUGGAGGGGGUGG [A38G C52U], 0.95.

As to CCGCCUAACACUGCCAAUGCCGGUCCCAACCCCGGAUGAAAGUGGAGGGGGCGG [A38G G30C], the self-cleavage was 0.04. Turning to CCGCCUAACACUGCCAAUGCCGGUCCCAAACCCGGAUGAAAGUGGAGGGGGCGG [A38G G30A], the self-cleavage is 0.05. Turning to CCGCCUAACACUGCCAAUGCCGGUCCCAAUCCCGGAUGAAAGUGGAGGGGGCGG [A38G G30U], the self-cleavage turned out to be 0.04. For CCGCCUAACACUGCCAAUGCCGGUCGCAAGCCCGGAUGAAAGUGGAGGGGGCGG [A38G C26G], the self-cleavage was 0.14.
